No end group written: not given here.
How the values were obtained:
neg-HEK cells = assay: Flow cytometry binding of VHH–biotin–PTH conjugates to neg-HEK cells; conditions: for EC50: read-out: Binding EC50, Neg-HEK, 1 h on ice, streptavidin–PE, flow cytometry (MFI), mean of three independent experiments
Method in brief: (§1)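 Adherent cells were detached with trypsin, washed, resuspended in PBS, and stained for 1 h on ice with graded concentrations of biotin-labelled VHH–PTH1–11 conjugates. Cells were washed, stained with streptavidin–PE, and analysed by flow cytometry. Line 1 used PTHR1-6E-HEK cells (HEK293 expressing PTHR1 with the 6E tag in the extracellular domain); line 2 used parental HEK293 cells. Median fluorescence intensity was fitted to sigmoidal curves, with maximal staining expressed relative to the MHC-I conjugate; three independent experiments.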

human PTHR1 = assay: cAMP stimulation by PTH1–34 CLAMPs on receptor cells; type: cell-based; conditions: HEK293 cells (receptor cells) that express human PTHR1; Fig. 5 (legend: PTHR1-6E-HEK)
PTHR1-6E = target: T1, PTHR1-6E (Homo sapiens, UniProt Q03431, A83I/D81R/G76A/K80A/K82Q/P78E/R79L/S71Q/S73D/S75E/T74Q); assay: cAMP response; type: cell-based
T1 sequence (Q03431 23-593 S71Q/S73D/T74Q/S75E/G76A/P78E/R79L/K80A/D81R/K82Q/A83I limits assumed): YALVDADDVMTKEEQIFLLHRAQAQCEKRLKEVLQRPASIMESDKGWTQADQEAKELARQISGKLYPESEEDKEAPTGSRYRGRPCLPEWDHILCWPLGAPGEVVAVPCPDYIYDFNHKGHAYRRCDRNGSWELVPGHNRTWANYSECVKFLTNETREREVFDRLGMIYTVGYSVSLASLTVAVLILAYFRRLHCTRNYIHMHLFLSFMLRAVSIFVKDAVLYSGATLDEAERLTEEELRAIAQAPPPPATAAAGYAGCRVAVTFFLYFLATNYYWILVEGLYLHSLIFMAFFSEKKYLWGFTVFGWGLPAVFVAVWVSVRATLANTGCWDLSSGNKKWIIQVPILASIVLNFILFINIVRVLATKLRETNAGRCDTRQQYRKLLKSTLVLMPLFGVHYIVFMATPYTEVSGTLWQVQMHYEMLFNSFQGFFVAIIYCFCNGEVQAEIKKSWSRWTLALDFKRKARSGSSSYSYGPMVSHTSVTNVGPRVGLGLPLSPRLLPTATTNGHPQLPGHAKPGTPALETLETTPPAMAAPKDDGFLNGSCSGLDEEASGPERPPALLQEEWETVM
Method in brief: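 HEK293 cells stably expressing PTHR1 carrying the 6E tag plus a cAMP-responsive luciferase (Glosensor) were treated with graded concentrations of VHH–PTH1–11 conjugates. cAMP was read as luminescence. EC50 came from a sigmoidal dose–response fit with variable slope, using replicate wells per experiment and three independent experiments.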

PTHR1-6E-HEK cells = assay: Flow cytometry binding of VHH–biotin–PTH conjugates to PTHR1-6E-HEK cells; parameters: species or system human
Method in brief: as §1

Molecule	EC50 (neg-HEK cells)	cAMP stimulation compared with PTH1–34 (in words) (human PTHR1)	also measured
VHHa5b1–PTH1–11: conjugate of VHHα5β1 (targets integrin α5β1), biotin and PTH1–11 (SVSEIQLMHNL; also: conjugated to anti-integrin α5β1 VHH and biotin; UniProt P01270 32-42, looked up, fragment)	3 nM	–	–
VHHMHC-II–PTH1–34: CLAMP of PTH1–34 conjugated to VHH that targets murine MHC-II (SVSEIQLMHNLGKHLNSMERVEWLRKKLQDVHNF; Parathyroid hormone conjugated to anti-MHC-II VHH; UniProt P01270 32-65, looked up, fragment)	–	performed similarly to PTH1–34 itself	–
CC[C@H](C)[C@H](NC(=O)[C@H](CCC(=O)O)NC(=O)[C@H](CO)NC(=O)[C@@H](NC(=O)[C@@H](N)CO)C(C)C)C(=O)N[C@@H](CCC(N)=O)C(=O)N[C@@H](CC(C)C)C(=O)N[C@@H](CCSC)C(=O)N[C@@H](Cc1c[nH]cn1)C(=O)N[C@@H](CC(N)=O)C(=O)N[C@@H](CC(C)C)C(=O)NCC(=O)N[C@@H](CCCCN)C(=O)N[C@@H](Cc1c[nH]cn1)C(=O)N[C@@H](CC(C)C)C(=O)N[C@@H](CC(N)=O)C(=O)N[C@@H](CO)C(=O)N[C@@H](CCSC)C(=O)N[C@@H](CCC(=O)O)C(=O)N[C@@H](CCCNC(=N)N)C(=O)N[C@H](C(=O)N[C@@H](CCC(=O)O)C(=O)N[C@@H](Cc1c[nH]c2ccccc12)C(=O)N[C@@H](CC(C)C)C(=O)N[C@@H](CCCNC(=N)N)C(=O)N[C@@H](CCCCN)C(=O)N[C@@H](CCCCN)C(=O)N[C@@H](CC(C)C)C(=O)N[C@@H](CCC(N)=O)C(=O)N[C@@H](CC(=O)O)C(=O)N[C@H](C(=O)N[C@@H](Cc1c[nH]cn1)C(=O)N[C@@H](CC(N)=O)C(=O)N[C@@H](Cc1ccccc1)C(=O)N[C@@H](CS)C(N)=O)C(C)C)C(C)C [PTH1–34, reference compound]	–	–	EC50 (PTHR1-6E): 0.18 nM
VHHMHC-I–PTH1–11: conjugate of VHHMHC-I (targets human β2-microglobulin, previously Nb30), biotin and PTH1–11 (SVSEIQLMHNL; also: conjugated to anti-β2-microglobulin VHH and biotin; UniProt P01270 32-42, looked up, fragment)	4.3 nM	–	stimulation of cAMP responses (in words) (PTHR1-6E; PTHR1-6E-HEK cells, Fig. 2e and Table 1): essentially inactive in stimulating cAMP responses
VHHGFP–PTH1–34: CLAMP of PTH1–34 conjugated to VHH that targets GFP (SVSEIQLMHNLGKHLNSMERVEWLRKKLQDVHNF; also: conjugated to anti-GFP VHH (with biotin); UniProt P01270 32-65, looked up, fragment)	–	performed similarly to PTH1–34 itself	–
VHH6E–PTH1–11: conjugate of VHH6E (binds UBC6E epitope tag), biotin and PTH1–11 (SVSEIQLMHNL; also: conjugated to VHH6E nanobody and biotin; UniProt P01270 32-42, looked up, fragment)	–	–	staining signal compared with VHHMHC-I (in words) (PTHR1-6E-HEK cells): stronger signal than staining with VHHMHC-I; maximal staining (in words) (neg-HEK cells; HEK-neg cells): a The maximal staining for VHH6E–PTH1–11 on HEK-neg cells was very weak, so binding EC50 values were not determined (ND).

— paper PMC8637866 (RSC Chemical Biology, 2021)
